Bioassay records (PubChem)
Rows were chosen to be rich in hits. Some 3.7% of all compounds tested hit in one or more screens of this group.
KCNK9 inh – human KCNK9 channel inhibition. Q9NPC2. HEK293 KCNK9, FluxOR thallium flux fluorescence; active compounds read low. B-score at 10 µM. hit rate 1.2% among 310,000;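 active means ratio B-score over 3 SD below the library mean, with starting fluorescence within 5 SD of its mean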;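 further: negative B-score means less thallium flux so channel inhibition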
hERG rescue – hERG (human) protection from proarrhythmic block; CHO-hERG, FluxOR thallium flux, dofetilide IC70 present; hit rate 0.51% among 310,000; AID 1511; activation (rescue from dofetilide block), less the hit threshold, % at 10 µM; Q12809;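 active means activation above the mean of controls blocked by dofetilide plus 5 SD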;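 further: thallium influx through hERG after potassium depolarization seen as dye fluorescence rise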
KCNQ1 inh – inhibitors of human KCNQ1 potassium channel; B-score at 10 µM; hit rate 1.3% among 310,000; AID 2642; CHO-K1 KCNQ1, FluxOR thallium flux fluorescence; active compounds read high;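 active means compounds whose thallium flux B-score, printed positive for inhibition, exceeds three library SD while starting fluorescence stays within three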;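 further: channel opened by potassium depolarization with thallium stimulus after 20 min compound exposure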
Target sequence (P51787 whole entry, looked up): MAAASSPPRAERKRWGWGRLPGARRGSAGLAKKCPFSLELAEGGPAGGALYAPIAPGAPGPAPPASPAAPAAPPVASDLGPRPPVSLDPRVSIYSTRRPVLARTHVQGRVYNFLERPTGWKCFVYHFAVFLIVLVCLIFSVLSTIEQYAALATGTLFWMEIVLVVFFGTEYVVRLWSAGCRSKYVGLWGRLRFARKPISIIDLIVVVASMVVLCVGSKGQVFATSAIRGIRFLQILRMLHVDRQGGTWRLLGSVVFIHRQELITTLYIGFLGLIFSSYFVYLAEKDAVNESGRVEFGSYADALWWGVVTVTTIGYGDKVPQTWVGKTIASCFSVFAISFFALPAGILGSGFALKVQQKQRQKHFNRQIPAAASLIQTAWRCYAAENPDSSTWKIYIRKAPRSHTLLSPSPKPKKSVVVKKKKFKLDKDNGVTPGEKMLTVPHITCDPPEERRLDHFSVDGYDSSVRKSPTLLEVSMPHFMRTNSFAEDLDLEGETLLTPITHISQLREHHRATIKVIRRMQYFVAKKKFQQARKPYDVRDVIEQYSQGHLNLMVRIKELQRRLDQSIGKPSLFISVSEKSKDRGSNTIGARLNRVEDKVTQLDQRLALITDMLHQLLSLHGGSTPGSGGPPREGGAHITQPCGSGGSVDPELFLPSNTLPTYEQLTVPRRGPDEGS
KCNQ1 pot – human KCNQ1 channel potentiation or activation | CHO-K1 KCNQ1, thallium flux FluxOR fluorescence; active compounds read high | hit rate 0.35% among 310,000 | B-score at 10 µM | P51787;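 active means fluorescence ratio B-score, a plate-corrected score, at least three library SD, with initial intensity B-score within 5 SD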
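Test system: CHO-K1 cells stably expressing KCNQ1 / Medium: assay buffer / Also added: depolarizing K+/Tl+ stimulus, K2SO4 and Tl2SO4 each 12.5 mM in 5x stock / Incubation: 90 min dye loading and 20 min compound exposure, both at room temperature / Signal: thallium influx via FluxOR fluorescence, kinetic imaging / Evaluation: B score of baseline-normalized fluorescence ratio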
KCNK3 block – human KCNK3 channel inhibition, primary screen | CHO-KCNK3 thallium flux, FluxOR fluorescence; active compounds read low | B-score at 10 µM | hit rate 0.84% among 340,000;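 active means B-score under library mean minus 4 SD, starting fluorescence ratio at most library mean plus 5 SD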;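 further: more negative B-score means stronger inhibition of thallium flux through KCNK3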
Kir21 inh – Kir2.1 (mouse) channel inhibition; P35561; hit rate 0.85% among 310,000; B-score at 10 µM; AID 1672; HEK293-Kir2.1, FluxOR thallium flux fluorescence; active compounds read low;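 active means fluorescence ratio B-score at or below minus 3 SD of library scores, with starting-brightness B-score within 2 SD, cut at about -4.2 in these data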;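 further: channel flux triggered by added potassium and thallium sulfate stimulus; B-score of peak minus minimum fluorescence over baseline after thallium stimulus; more negative B-score means stronger Kir2.1 block with less thallium influx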
Starred values were filed as active, the others as inactive; i = inactive; · = no result given.

SMILES | KCNK9 inh | hERG rescue | KCNQ1 inh | KCNQ1 pot | KCNK3 block | Kir21 inh
O=C(c1ccccc1)c1ccc(NCCCn2ccnc2)c([N+](=O)[O-])c1 | i | -5.9 | i | i | i | -2.45
C=CCNC(=O)c1ccc(OC)cc1 | i | -6.8 | i | i | i | 1.3
COc1ccc(CCNC(=O)c2cc3ccccc3oc2=O)cc1 | i | 7.8* | i | i | i | 0.86
O=C(Nc1ccc(N2CCCC2)c(S(=O)(=O)Nc2cccc(C(F)(F)F)c2)c1)c1cccs1 | -6.98* | -7.8 | i | i | i | -0.26
O=C(c1ccccc1Br)N1CCC(c2nc3ccccc3s2)CC1 | i | -21.8 | i | i | i | 0.36
O=C(Oc1ccc(C(=S)N2CCOCC2)cc1Br)c1ccccc1F | i | -5.2 | i | i | i | -6.26*
CCOCC(=O)OCC(=O)Nc1cc(OC)c([N+](=O)[O-])cc1C | i | 4.9* | i | i | i | 0.22
COc1ccc(-c2oc3ccccc3c(=O)c2OC(C)=O)cc1 | i | 4.5 | i | 41* | i | -0.05
O=C(NC(=S)Nc1ccccc1F)c1ccc(Br)o1 | i | 31.6* | i | 77* | i | -0.25
Cc1noc(C)c1CSCC(=O)Nc1cccc(C(F)(F)F)c1 | · | · | · | · | i | ·
COc1ccc(-c2nc(CS(=O)CC(=O)NC(C)CCc3ccccc3)c(C)o2)cc1OC (configuration not stated) | i | -9.4 | i | i | i | 0.18
Cc1ccc(NS(=O)(=O)c2cc(C(=O)Nc3cccnc3)ccc2C)cc1 | i | -3.5 | i | i | i | 0.04
CCCCC/C=N\NC(=O)Cc1ccc([N+](=O)[O-])cc1 | i | -3.4 | i | 7* | i | 0.93
COc1ccc(C(O)(C2CCCCC2)C(CN2CCOCC2)c2ccccc2)cc1 (configuration not stated) | i | -12.6 | i | i | i | -0.02
CON(C)S(=O)(=O)c1cccc(C(=O)Oc2ccc(N(C)S(=O)(=O)c3ccccc3)cc2)c1 | i | -11.5 | i | i | i | 1.63
Cn1cc(C(C[N+](=O)[O-])c2ccccc2)c2ccccc21 (configuration not stated) | i | -14.4 | i | i | i | 0.13
CC(C(=O)OCC(=O)NC1CCCCC1)N1C(=O)c2ccccc2C1=O (configuration not stated) | · | · | · | · | i | ·
CC(C)CC(=O)Nc1ccc(-c2nc3ccccc3c(=O)[nH]2)cc1 | i | -9.5 | i | i | i | -2.71
Cc1oc(-c2ccccc2Cl)nc1CSCC(=O)NC1CCCC1 | i | -8.2 | i | i | i | -4.74*
Cc1cc(C)nc(SCc2ccc(C(=O)N/N=C/c3ccco3)cc2)n1 | i | -7.6 | i | i | i | -4.32*
CN(Cc1ccc(Cl)cc1)C(=O)CNC(=O)C12CC3CC(CC(C3)C1)C2 | · | · | · | · | i | ·
Cc1csc(NC(=O)CCS(=O)(=O)c2ccc(Br)cc2)n1 | i | -0.4 | i | i | i | -4.32*
C=CCOc1ccc(/C=N/NC(=O)CN2CCCCC2)cc1OC | i | -8.1 | i | i | i | -1.23
OC(CNCC1(N2CCCCC2)CCCCC1)COc1ccc(Cl)cc1Cl (configuration not stated) | i | -9.3 | i | i | i | -9.28*
CC(C)(C)C(=O)NC(=S)NNC(=O)C(c1ccccc1)c1ccccc1 | i | -8.3 | i | 31* | i | -1.35
SMILES | KCNK9 inh | hERG rescue | KCNQ1 inh | KCNQ1 pot | KCNK3 block | Kir21 inh
CC(=O)/C=C/c1ccc2ccccc2n1 | i | -15.2 | i | i | i | -4.79*
Cc1ccc(CNC(=O)c2cn(C3CCCCC3)c(=O)c3c2c2ccccc2n3C)o1 | i | -7.7 | i | i | -9.41* | 0.44
COc1cc(OC)c(NC(=S)Nc2cc(Cl)cc(Cl)c2)cc1Cl | i | -10.7 | 10* | i | i | -1.04
FC(F)(F)c1cccc(CN2CCC(c3cc(-c4cccs4)n[nH]3)CC2)c1 | i | -17.7 | i | i | i | -0.57
COc1ccc(NC(=O)CN(C)C(=O)c2cc3c(s2)CCC(C)C3)cc1 (configuration not stated) | i | -13.2 | i | i | i | -1.48
N#Cc1ccc(CN2CCN(C(=O)c3cc(C4CC4)nn3-c3ccccc3)CC2)cc1 | · | · | · | · | i | ·
CN(C)C(CNC(=O)c1ccc(S(=O)(=O)N(C)C)cc1)Cc1ccccc1 (configuration not stated) | i | -4.0 | i | i | i | -1.36
CCOC(=O)C1=C(C)N(C)C(=S)N(C)C1c1ccc(OC)cc1 (configuration not stated) | i | -5.6 | i | i | i | 0.79
C=CSc1sc(Cl)c(N2CCOCC2)c1[N+](=O)[O-] | i | -6.3 | i | i | i | -0.97
COc1ccc(CN(C)Cc2cc(=O)oc3cc(C)c(C(C)C)cc23)cc1OC | i | -12.6 | i | i | i | -3.32
O=C(NC(=S)N1CCN(c2ccc(Cl)cc2[N+](=O)[O-])CC1)c1cccs1 | i | 6.3* | i | 20* | i | -0.51
O=C1C=C(O)C(n2cncn2)C(c2ccc(F)cc2)C1 (configuration not stated) | i | 5.2* | i | i | i | 0.91
COc1cccc(C(=O)/C(C#N)=N/Nc2cccc(-c3ccnc(C)n3)c2)c1 | i | -5.8 | i | i | i | 2.2
COc1cc(/C=C/C(=O)OCC(=O)N(CC(C)C)c2c(N)n(Cc3ccccc3)c(=O)[nH]c2=O)ccc1O | · | · | · | · | i | ·
O=C(c1cccs1)N1N=C(c2ccc(O)cc2)CC1c1ccccc1 (configuration not stated) | i | -3.8 | i | i | i | -0.01
CCOc1ccc2nc(/N=C/c3c(C)[nH]n(-c4ccc(C)cc4)c3=O)sc2c1 | i | 70.7* | i | 40* | i | 0.74
CSc1cccc(CN2CCC(Oc3cccc(C(=O)N4CCCC4)c3)CC2)c1 | i | -11.9 | i | i | i | -4.76*
Cc1onc(-c2c(F)cccc2Cl)c1C(=O)c1ccc(F)cc1 | i | -9.7 | i | i | i | -4.8*
Cc1cc(Nc2ccccc2)nn1C(=O)c1ccc(Cl)cc1 | -7.7* | -5.1 | i | i | i | -0.63
Cc1cc(C(=O)CSc2nc3ccccc3c(=O)n2C)c(C)n1Cc1ccc2c(c1)OCO2 | -7.93* | -25.8 | i | i | i | -0.05
COc1cc(C)c(C)cc1S(=O)(=O)n1c(C)nc2ccccc21 | i | -7.6 | i | i | i | -5.06*
